Results on three compounds are retold here after ChEMBL document CHEMBL1124127, “Central dopaminergic and 5-hydroxytryptaminergic effects of C3-methylated derivatives of 8-hydroxy-2-(di-n-propylamino)tetralin” (J Med Chem, 1988).

The subject of assay [1] is Rattus norvegicus. As to the kind of experiment: Effect on in vivo accumulation of dopamine(DA) was measured in rat limbic system at 22(Micromol/kg) dose. The class given is functional. The gist of the method: (§1)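 Non-reserpinized rats got the test drug sc in the neck (5 mL/kg) 60 min before death, and NSD 1015 (573 µmol/kg ip) 30 min before death. After decapitation, the limbic system was dissected on ice, frozen and homogenized in 0.1 M perchloric acid with α-methyl-DOPA internal standard. DA was measured by ion-pair reversed-phase HPLC with electrochemical detection. Data are mean ± SEM (controls n=17-19, treated 3-7), analysed by ANOVA/Dunnett.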

For assay [2], the target named is T1, 5-hydroxytryptamine receptor 1A (Rattus norvegicus, UniProt P19327).
T1 sequence (P19327 whole entry): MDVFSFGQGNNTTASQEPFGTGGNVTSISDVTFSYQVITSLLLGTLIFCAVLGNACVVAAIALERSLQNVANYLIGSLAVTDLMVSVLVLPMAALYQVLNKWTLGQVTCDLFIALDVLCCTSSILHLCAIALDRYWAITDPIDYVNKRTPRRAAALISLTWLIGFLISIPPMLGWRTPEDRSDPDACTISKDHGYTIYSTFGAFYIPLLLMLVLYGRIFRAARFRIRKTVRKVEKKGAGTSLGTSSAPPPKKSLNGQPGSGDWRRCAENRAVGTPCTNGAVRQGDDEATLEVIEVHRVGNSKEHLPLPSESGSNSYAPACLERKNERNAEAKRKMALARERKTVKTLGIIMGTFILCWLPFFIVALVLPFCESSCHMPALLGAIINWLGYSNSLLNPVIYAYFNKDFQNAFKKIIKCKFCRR
Description: Inhibitory activity tested in vitro at 5-hydroxytryptamine 1A receptor binding site in rat. The gist of the method:
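Competition binding used rat brain membranes washed in 50 mM Tris-HCl pH 7.4, preincubated 10 min at 37 °C to remove 5-HT, and used at 10 mg wet tissue/mL. Assay: 1 nM [3H]-8-OH-DPAT, 3 mM CaCl2, 100 µM pargyline, 15 min at 37 °C, then filtration on PEI-treated filters. Nonspecific binding was set with 10 µM 5-HT. IC50 came from four-parameter logistic regression, mean ± SEM of N experiments.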

Assay [3] deals with Rattus norvegicus. Description: Effect on in vivo accumulation of […] was measured in rat corpus striatum at 22(Micromol/kg) dose. The class given is functional. The gist of the method: (§2)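 Rats not pretreated with reserpine received test drug (hydrochloride or hydrobromide salt) sc in the neck region 60 min before death. NSD 1015 decarboxylase inhibitor (100 mg/kg, i.e., 573 μmol/kg, ip) was given 30 min before decapitation. Brain was dissected on ice. Tissue was homogenized in 0.1 M perchloric acid with α-methyl-DOPA internal standard. Analytes were quantified by ion-pair reversed-phase HPLC-electrochemical detection. Values are means ± SEM, n = 3-7 per treated group.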

The test system of assay [4] is Rattus norvegicus. Description: Effect on in vivo accumulation of 5-HTP was measured in rat corpus striatum at 2.2 (umol/kg) dose. The class given is functional. The gist of the method: as §2
Assay [5] deals with Rattus norvegicus. As to the kind of experiment: Effect on in vivo accumulation of […] was measured in rat corpus striatum at 2.2 (umol/kg) dose. It counts as functional. In a few lines:
as §2

Assay [6] has as its system Rattus norvegicus. Description: Effect on in vivo accumulation of 5-HTP was measured in rat limbic system at 2.2 (umol/kg) dose. It counts as functional. The gist of the method:
as §2

The subject of assay [7] is Rattus norvegicus. As to the kind of experiment: Effect on in vivo accumulation of DOPA was measured in rat corpus striatum at 2.2 (umol/kg) dose. It counts as functional. The gist of the method:
as §2

Assay [8] deals with Rattus norvegicus. As to the kind of experiment: Effect on in vivo accumulation of DOPA was measured in rat corpus striatum at 22(Micromol/kg) dose. It counts as functional. The gist of the method: as §2
For assay [9], the system named is Rattus norvegicus. As to the kind of experiment: Effect on in vivo accumulation of DOPA was measured in rat limbic system at 2.2 (umol/kg) dose. The class given is functional. In a few lines:
as §2

Assay [10] concerns Rattus norvegicus. As to the kind of experiment: Effect on in vivo accumulation of dopamine(DA) was measured in rat limbic system at 2.2 (umol/kg) dose. It counts as functional. The gist of the method:
as §1

The subject of assay [11] is Rattus norvegicus. As to the kind of experiment: Effect on in vivo accumulation of DOPA was measured in rat limbic system at 22(Micromol/kg) dose. It counts as functional. In a few lines: as §2
Assay [12] deals with Rattus norvegicus. As to the kind of experiment: Effect on in vivo accumulation of 5-HTP was measured in rat corpus striatum at 22(umol/kg) dose. It counts as functional. The gist of the method:
as §2

Assay [13] relates to Rattus norvegicus. As to the kind of experiment: Effect on in vivo accumulation of 5-HTP was measured in rat limbic system at 22(Micromol/kg) dose. The class given is functional. In a few lines:
as §2

Assay [14] deals with Rattus norvegicus. Description: Effect on in vivo accumulation of 5-HTP was measured in rat limbic system at 43(Micromol/kg) dose. The class given is functional. The gist of the method:
as §2

Assay [15] relates to Rattus norvegicus. As to the kind of experiment: Effect on in vivo accumulation of 5-HTP was measured in rat corpus striatum at 43(umol/kg) dose. It counts as functional. The gist of the method: as §2
Assay [16] concerns Rattus norvegicus. Description: Effect on in vivo accumulation of DOPA was measured in rat limbic system at 43(Micromol/kg) dose. The class given is functional. In a few lines: as §2
In assay [17] the test system is Rattus norvegicus. As to the kind of experiment: Effect on in vivo accumulation of dopamine(DA) was measured in rat limbic system at 43(Micromol/kg) dose. The class given is functional. The gist of the method: as §1
Assay [18] deals with Rattus norvegicus. As to the kind of experiment: Effect on in vivo accumulation of DOPA was measured in rat corpus striatum at 43(Micromol/kg) dose. It counts as functional. In a few lines:
as §2

The subject of assay [19] is Rattus norvegicus. As to the kind of experiment: Effect on in vivo accumulation of […] was measured in rat corpus striatum at 43(Micromol/kg) dose. The class given is functional. In a few lines:
as §2

The subject of assay [20] is Rattus norvegicus. Description: Effect on in vivo accumulation of […] was measured in rat corpus striatum at 2.5 (umol/kg) dose. It counts as functional. In a few lines: as §2
In assay [21] the test system is Rattus norvegicus. Description: Effect on in vivo accumulation of […] was measured in rat corpus striatum at 50(Micromol/kg) dose. The class given is functional. In a few lines:
as §2

The subject of assay [22] is Rattus norvegicus. As to the kind of experiment: Effect on in vivo accumulation of dopamine(DA) was measured in rat limbic system at 25(Micromol/kg) dose. It counts as functional. The gist of the method: as §1
Assay [23] relates to Rattus norvegicus. Description: Effect on in vivo accumulation of 5-HTP was measured in rat corpus striatum at 50(umol/kg) dose. It counts as functional. The gist of the method: as §2
Assay [24] concerns Rattus norvegicus. Description: Effect on in vivo accumulation of 5-HTP was measured in rat corpus striatum at 2.5(umol/kg) dose. The class given is functional. In a few lines: as §2
Assay [25] concerns Rattus norvegicus. As to the kind of experiment: Effect on in vivo accumulation of DOPA was measured in rat corpus striatum at 2.5 (umol/kg) dose. It counts as functional. The gist of the method:
as §2

The subject of assay [26] is Rattus norvegicus. As to the kind of experiment: Effect on in vivo accumulation of dopamine(DA) was measured in rat limbic system at 50(Micromol/kg) dose. The class given is functional. In a few lines: as §1
Assay [27] concerns Rattus norvegicus. Description: Effect on in vivo accumulation of DOPA was measured in rat limbic system at 25(Micromol/kg) dose. It counts as functional. In a few lines:
as §2

For assay [28], the system named is Rattus norvegicus. Description: Effect on in vivo accumulation of DOPA was measured in rat corpus striatum at 50(Micromol/kg) dose. It counts as functional. The gist of the method:
as §2

Assay [29] deals with Rattus norvegicus. Description: Effect on in vivo accumulation of DOPA was measured in rat limbic system at 2.5 (umol/kg) dose. It counts as functional. The gist of the method: as §2
The subject of assay [30] is Rattus norvegicus. Description: Effect on in vivo accumulation of […] was measured in rat corpus striatum at 25(Micromol/kg) dose. It counts as functional. The gist of the method:
as §2

Assay [31] deals with Rattus norvegicus. Description: Effect on in vivo accumulation of dopamine(DA) was measured in rat limbic system at 2.5 (umol/kg) dose. The class given is functional. In a few lines: as §1
The test system of assay [32] is Rattus norvegicus. Description: Effect on in vivo accumulation of DOPA was measured in rat corpus striatum at 25(Micromol/kg) dose. The class given is functional. In a few lines:
as §2

The test system of assay [33] is Rattus norvegicus. Description: Effect on in vivo accumulation of 5-HTP was measured in rat limbic system at 2.5 (umol/kg) dose. It counts as functional. The gist of the method: as §2
Assay [34] relates to Rattus norvegicus. As to the kind of experiment: Effect on in vivo accumulation of 5-HTP was measured in rat limbic system at 50(Micromol/kg) dose. It counts as functional. The gist of the method:
as §2

Assay [35] deals with Rattus norvegicus. As to the kind of experiment: Effect on in vivo accumulation of 5-HTP was measured in rat limbic system at 25(Micromol/kg) dose. It counts as functional. In a few lines:
as §2

For assay [36], the system named is Rattus norvegicus. Description: Effect on in vivo accumulation of DOPA was measured in rat limbic system at 50(Micromol/kg) dose. It counts as functional. In a few lines: as §2
Assay [37] has as its system Rattus norvegicus. As to the kind of experiment: Effect on in vivo accumulation of 5-HTP was measured in rat corpus striatum at 25 (umol/kg) dose. The class given is functional. In a few lines:
as §2

Regarding `CCCN(CCC)[C@H]1Cc2c(O)cccc2C[C@@H]1C` (stereo in doubt; (+)-11), the Activity is below 839 ng/g in the assay on Rattus norvegicus [1]; below 4089 ng/g with Rattus norvegicus [3]; 87.3 ng/g with Rattus norvegicus [4]; 5158 ng/g with Rattus norvegicus [5]; 144 ng/g in the assay on Rattus norvegicus [6]; 1008 ng/g with Rattus norvegicus [7]. For the same compound, the Activity in the assay on Rattus norvegicus [8] is 959 ng/g; with Rattus norvegicus [9], 389 ng/g; in the assay on Rattus norvegicus [10], 1067 ng/g; with Rattus norvegicus [11] it was 400 ng/g; in the assay with Rattus norvegicus [12] it was below 56.4 ng/g; in the assay with Rattus norvegicus [13], below 89.5 ng/g. Further, in [2], the IC50 – broadly, the concentration that gives 50% inhibition – came to 60.5 nM.

As for `CCCN(CCC)[C@H]1Cc2c(O)cccc2C[C@@H]1C` (stereo in doubt; (-)-11), the Activity with Rattus norvegicus [14] is 136 ng/g; with Rattus norvegicus [15], 117 ng/g; in the assay with Rattus norvegicus [16] it was 381 ng/g; in the assay with Rattus norvegicus [17], below 800 ng/g; in the assay with Rattus norvegicus [18] it was 1039 ng/g; with Rattus norvegicus [19], below 4181 ng/g. The IC50 in assay [2] was 1680 nM.

For the compound `CCCN(CCC)[C@H]1Cc2c(O)cccc2C[C@H]1C` (stereo in doubt; (-)-15), the Activity with Rattus norvegicus [20] is 4439 ng/g; in the assay with Rattus norvegicus [21] it was 5282 ng/g; with Rattus norvegicus [22], 1094 ng/g; in the assay with Rattus norvegicus [23] it was below 45.8 ng/g; in the assay with Rattus norvegicus [24] it was 96.6 ng/g; in the assay on Rattus norvegicus [25], 1080 ng/g. Moreover, the Activity in the assay with Rattus norvegicus [26] is 1065 ng/g; with Rattus norvegicus [27] it was below 521 ng/g; in the assay on Rattus norvegicus [28] it was 1001 ng/g; in the assay with Rattus norvegicus [29], below 463 ng/g; with Rattus norvegicus [30], 4751 ng/g; in the assay on Rattus norvegicus [31], 1133 ng/g. The Activity was 1241 ng/g with Rattus norvegicus [32]; 163 ng/g in the assay on Rattus norvegicus [33]; below 88.3 ng/g in the assay on Rattus norvegicus [34]; below 120 ng/g in the assay on Rattus norvegicus [35]; 396 ng/g in the assay on Rattus norvegicus [36]; below 65.4 ng/g with Rattus norvegicus [37]. Also, the IC50 in [2] is 486 nM.
